The results in this text go back to PubChem BioAssay AID588713 (Southern Research Specialized Biocontainment Screening …, 2011).

SMILES strings stand for the structures. Activity calls are given as the source filed them.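 The calls were made as follows: active = log virus titer change below -1, over tenfold drop in progeny titer versus untreated infected control; inactive = the rest.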

The subject of the experiment is HEp-2 cells, RSV plaque reduction, virus titer. The experiment can be described thus: RSV titer reduction in HEp-2 cells, cell-based, plaque reduction, set 4 (AID 588713). As to conditions: at 10 µM; hits give low values. A digest of the protocol:
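Assay system: RSV-infected HEp-2 cells | Also added: RSV Long, MOI 0.1 | Dosing: Test compound with 0.5% DMSO final | Schedule: 48 h compound exposure after 2 h infection, 37 °C | Technique: Plaque titration on fresh HEp-2 under 1% Avicel, 6 days, neutral red stain | Evaluation: Progeny virus titer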
Turning to `COCCCNC(=O)c1ccc(Cn2c(=O)c3ccccc3n(Cc3ccc([N+](=O)[O-])cc3)c2=O)cc1`, the log virus titer change was under -6.18.

Turning to `CN(C)c1ccc(Cn2c(=O)n(Cc3ccc(C(=O)NCC4COC4)cc3)c(=O)c3ccccc32)cc1`, the log virus titer change was under -6.18.

Consider `O=C(O)c1ccc(Cn2c(=O)n(Cc3ccc(C(=O)NCC4COC4)cc3)c(=O)c3ccccc32)cc1`, for which the log virus titer change is 0.68 (inactive).

In the case of `CC(C)c1ccc(Cn2c(=O)n(Cc3ccc(C(=O)NCc4ccco4)cc3)c(=O)c3ccccc32)cc1`, the log virus titer change is -2.83.
